Published values collected from several papers.
Lines come from different studies, so protocols differ. Converted amounts (≈) assume the structure as drawn.
Organism: Cryptococcus neoformans

SMILES | test | system | setting | endpoint | value
C[C@@H]1[C@H](O)[C@@H](C)/C=C/C=C/C=C/C=C/C=C/C=C/C=C/[C@H](O[C@@H]2O[C@H](C)[C@@H](O)[C@H](N)[C@@H]2O)C[C@@H]2O[C@](O)(C[C@@H](O)C[C@@H](O)[C@H](O)CC[C@@H](O)C[C@@H](O)CC(=O)O[C@H]1C)C[C@H](O)[C@H]2C(=O)O | microbial growth, broth dilution | ATCC90113 |  | IC50 | 0.69 µg/mL (≈ 0.747 µM)
O=C(CCCCCCCC[P+](c1ccccc1)(c1ccccc1)c1ccccc1)Nc1cc(O)c(O)c(O)c1.[Br-] | microbial growth, broth dilution | ATCC208821 | 24 h | MIC | 8 µg/mL
C#CCCCCCCCCCCCC(O)CC(O)CO (stereo not shown) | microbial growth, broth dilution | ATCC90113 |  | IC50 | 8 µg/mL (≈ 28.1 µM)
Cc1occc(=O)c1O | microbial growth, broth dilution |  | 48 h | MIC | > 100 µM
O=C(CCCCCC[P+](c1ccccc1)(c1ccccc1)c1ccccc1)Nc1ccc(O)c(O)c1.[Br-] | microbial growth, broth dilution | ATCC208821 | 24 h | MIC | > 32 µg/mL
OCCN1CCN(CCCN2c3ccccc3Sc3ccc(Cl)cc32)CC1 | microbial growth, broth dilution |  |  | MIC | 16 µg/mL
C=CCCCCCCCCCCCC(O)CC(O)CO (stereo not shown) | microbial growth, broth dilution | ATCC90113 |  | IC50 | > 200 µg/mL
C[C@@H]1[C@H](O)[C@@H](C)/C=C/C=C/C=C/C=C/C=C/C=C/C=C/[C@H](O[C@@H]2O[C@H](C)[C@@H](O)[C@H](N)[C@@H]2O)C[C@@H]2O[C@](O)(C[C@@H](O)C[C@@H](O)[C@H](O)CC[C@@H](O)C[C@@H](O)CC(=O)O[C@H]1C)C[C@H](O)[C@H]2C(=O)O | microbial killing | ATCC90113 |  | MFC | 2.5 µg/mL (≈ 2.71 µM)
O=C(CCCCCC[P+](c1ccccc1)(c1ccccc1)c1ccccc1)Nc1cc(O)c(O)c(O)c1.[Br-] | microbial growth, broth dilution | ATCC208821 | 24 h | MIC | 32 µg/mL
CCCCCCCCCCCCCC(O)CC(O)CO (stereo not shown) | microbial growth, broth dilution | ATCC90113 |  | IC50 | 32.9 µg/mL (≈ 114 µM)
